Assay outcomes deposited in PubChem by several laboratories.
Sampled rows, rich in hits. Any-hit rate of the full collection: about 7.1%.
PTEN del growth: growth suppressors of cells with PTEN tumor suppressor deletion; HCT116 PTEN-null viability, CellTiter-Glo, 60 h; stronger effect = lower value; viability, % at 10 µM; 1.2% of 140,000 active; AID 827;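 active = viability at or below a set limit, 4 SD under the median of all tested compounds, cut at about 3.7% in these data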;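 also: PTEN knockout HCT116 line with beta catenin targeted HCT116 as companion control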
Lung fibro prol: blocks proliferation of human lung fibroblasts | AID 719 | viability, % at 10 µM | LL 47 human lung fibroblast viability, ATP luminescence; stronger effect = lower value | 1.1% of 85,000 active;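 active = viability at or below 50% in the single dose screen; inactive = viability above 50%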;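 also: compound exposure lasted 72 h before the ATP readout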
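Test system: LL 47 human lung fibroblasts; Quantity: 1,150 cells/well; Buffer or medium: IMEM plus 15% FBS; Dosing: tenfold compound dosing solution, DMSO at 0.1%; Timing: overnight cell rest, 72 h compound treatment at 37 °C; Detection: ATP-based CellTiter-Glo luminescent readout; Read-out basis: viability percentage against median untreated-cell control; Controls: cell-only wells, no compound.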
Cav3 T inh: inhibitors of human Cav3.2 T-type calcium channel; O95180; Cav3.2-expressing cells, Fluo-4 calcium fluorescence FDSS; stronger effect = lower value; B-score at 10 µM; 4% of 100,000 active;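 active = single-dose well whose peak fluorescence ratio is a statistical outlier from its plate by either plate-standardised score or position-corrected B-score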
Target sequence (O95180 whole entry, looked up): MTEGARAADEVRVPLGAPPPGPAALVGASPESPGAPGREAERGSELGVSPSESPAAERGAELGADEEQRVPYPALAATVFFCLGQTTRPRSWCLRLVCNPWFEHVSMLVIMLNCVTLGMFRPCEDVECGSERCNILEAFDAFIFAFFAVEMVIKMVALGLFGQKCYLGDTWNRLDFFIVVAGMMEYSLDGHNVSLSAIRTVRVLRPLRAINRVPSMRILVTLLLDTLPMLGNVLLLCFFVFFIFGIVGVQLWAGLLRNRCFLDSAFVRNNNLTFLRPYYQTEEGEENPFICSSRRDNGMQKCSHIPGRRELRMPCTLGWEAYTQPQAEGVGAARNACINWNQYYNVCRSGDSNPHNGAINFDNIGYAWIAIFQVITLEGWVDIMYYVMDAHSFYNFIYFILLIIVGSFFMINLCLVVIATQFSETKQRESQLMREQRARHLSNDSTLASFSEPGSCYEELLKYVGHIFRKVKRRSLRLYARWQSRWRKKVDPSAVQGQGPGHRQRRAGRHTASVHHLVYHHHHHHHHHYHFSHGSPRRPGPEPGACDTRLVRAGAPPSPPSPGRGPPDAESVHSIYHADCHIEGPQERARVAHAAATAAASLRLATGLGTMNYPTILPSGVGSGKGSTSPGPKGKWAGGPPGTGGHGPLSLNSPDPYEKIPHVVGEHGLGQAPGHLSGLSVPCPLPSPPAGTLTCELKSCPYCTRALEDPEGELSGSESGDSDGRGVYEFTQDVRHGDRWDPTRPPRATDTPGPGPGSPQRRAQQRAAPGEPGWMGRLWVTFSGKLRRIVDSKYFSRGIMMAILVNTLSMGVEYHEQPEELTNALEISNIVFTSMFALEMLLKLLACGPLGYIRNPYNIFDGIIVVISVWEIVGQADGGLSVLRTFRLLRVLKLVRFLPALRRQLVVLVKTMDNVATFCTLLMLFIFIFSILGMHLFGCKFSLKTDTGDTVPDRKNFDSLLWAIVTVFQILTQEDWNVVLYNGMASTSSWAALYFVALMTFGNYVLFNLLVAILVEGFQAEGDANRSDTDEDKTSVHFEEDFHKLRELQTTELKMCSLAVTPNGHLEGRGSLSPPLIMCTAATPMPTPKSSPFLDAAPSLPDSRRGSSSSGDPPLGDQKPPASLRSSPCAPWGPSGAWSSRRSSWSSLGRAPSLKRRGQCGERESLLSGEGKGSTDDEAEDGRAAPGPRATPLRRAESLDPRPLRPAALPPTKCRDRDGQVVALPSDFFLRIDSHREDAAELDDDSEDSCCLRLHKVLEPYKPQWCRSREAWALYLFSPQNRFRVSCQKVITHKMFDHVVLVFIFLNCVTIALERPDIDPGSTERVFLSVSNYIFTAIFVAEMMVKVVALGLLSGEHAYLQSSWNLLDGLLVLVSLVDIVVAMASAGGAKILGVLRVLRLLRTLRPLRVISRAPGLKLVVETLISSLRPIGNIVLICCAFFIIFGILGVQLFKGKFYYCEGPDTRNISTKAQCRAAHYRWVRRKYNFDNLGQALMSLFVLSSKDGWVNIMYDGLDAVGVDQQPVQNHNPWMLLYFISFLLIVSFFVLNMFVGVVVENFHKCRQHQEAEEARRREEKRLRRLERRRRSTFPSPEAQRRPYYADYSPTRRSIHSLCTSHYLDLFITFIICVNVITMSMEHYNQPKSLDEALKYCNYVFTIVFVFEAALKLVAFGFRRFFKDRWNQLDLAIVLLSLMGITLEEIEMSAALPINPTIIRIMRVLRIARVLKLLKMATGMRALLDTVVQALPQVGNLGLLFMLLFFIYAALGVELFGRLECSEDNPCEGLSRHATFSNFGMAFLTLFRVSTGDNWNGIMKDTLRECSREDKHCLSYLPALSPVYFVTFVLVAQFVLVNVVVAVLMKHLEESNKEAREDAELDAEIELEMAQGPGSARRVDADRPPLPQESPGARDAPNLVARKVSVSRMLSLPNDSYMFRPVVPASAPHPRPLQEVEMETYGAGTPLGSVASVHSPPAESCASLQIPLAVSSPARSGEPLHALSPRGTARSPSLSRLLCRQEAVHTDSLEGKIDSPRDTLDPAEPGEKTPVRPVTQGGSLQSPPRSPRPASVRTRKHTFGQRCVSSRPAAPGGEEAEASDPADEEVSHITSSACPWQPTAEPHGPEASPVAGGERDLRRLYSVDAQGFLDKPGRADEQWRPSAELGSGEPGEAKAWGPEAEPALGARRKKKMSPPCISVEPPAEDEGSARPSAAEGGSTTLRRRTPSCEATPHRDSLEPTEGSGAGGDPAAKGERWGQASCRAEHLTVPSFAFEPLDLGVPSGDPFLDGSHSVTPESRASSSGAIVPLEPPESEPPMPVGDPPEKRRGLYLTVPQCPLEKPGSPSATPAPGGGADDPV
H69AR inhibit: growth inhibitors of human H69AR lung tumor cells | H69AR lung tumor viability, ATP luminescence, 72 h; stronger effect = lower value | viability, % at 10 µM | 6% of 85,000 active | AID 598;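 active = viability at or below 40%; inactive = viability above 40%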;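 also: multidrug resistant small cell line overexpressing MRP-1 efflux transporter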
HUVEC prolif 384: blocks proliferation of human endothelial cells; HUVEC proliferation, CellTiter-Glo luminescence, 72 h; stronger effect = lower value; viability, % at 10 µM (by protocol); 1.1% of 86,000 active; AID 648;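 active = viability at or below 30%; inactive = viability above 30%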
HCT116 bCat-KO: beta-catenin-lacking colon tumor cell growth suppression. viability, % at 10 µM. HCT116 beta-catenin knockout viability, CellTiter-Glo, 60 h; stronger effect = lower value. AID 818. 1.5% of 140,000 active;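 active = viability at or under a set limit, the compound median less 4 SD, cut at about 6% in these data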
Each line names hits and unclear results; the compound was inactive in the other large screens.

COc1cc(NC(=O)c2ccc(-c3ccc(Br)cc3)o2)ccc1NC(=O)C(C)C	none
S=C(NC1CCCCC1)N(CCc1ccccc1)CCc1ccccc1	none (no result: Lung fibro prol, Cav3 T inh, H69AR inhibit, HUVEC prolif 384)
O=C(Nc1ccccc1)c1ccc(-c2ccccc2Cl)o1	none (no result: Lung fibro prol, H69AR inhibit, HUVEC prolif 384)
COC(=O)CNC(=O)CN1C(=O)N(c2cccc(Cl)c2)C(N(O)C(=O)Nc2cccc(Cl)c2)C1(C)C (stereo not drawn)	Cav3 T inh -4.7
O=C(NC1CCS(=O)(=O)C1)c1c(NC(=O)C2COc3ccccc3O2)sc2c1CCCC2 (stereo not drawn)	H69AR inhibit 23
CCNC(=S)N(CCc1cccc(C)c1)Cc1cc2cc(OC)c(OC)cc2[nH]c1=O	none (no result: Lung fibro prol, Cav3 T inh, H69AR inhibit, HUVEC prolif 384)
COC(=O)CNC(=O)CN1C(=O)N(c2ccccc2)C(N(O)C(=O)Nc2ccccc2)C1(C)C (stereo not drawn)	none
Cc1ccc(-c2nnc(Nc3ccccc3)c3ccccc23)cc1S(=O)(=O)NCC1CCCO1 (stereo not drawn)	none (no result: Lung fibro prol, H69AR inhibit, HUVEC prolif 384)
C(=N\Nc1nc(-c2ccccc2)cs1)/c1cccnc1	none (no result: Lung fibro prol, H69AR inhibit, HUVEC prolif 384)
Cc1nn(-c2ccccc2)c2c1C1(C(=O)N(C)c3ccccc31)C(C#N)=C(N)O2 (stereo not drawn)	none
O=C(N/N=C/c1cc(Cl)cc([N+](=O)[O-])c1O)NC12CC3CC(CC(C3)C1)C2	none (no result: Lung fibro prol, Cav3 T inh, H69AR inhibit, HUVEC prolif 384)
Cc1cc(NC(=O)c2cc3nc4c(c(C(F)(F)F)n3n2)CCc2ccccc2-4)no1	H69AR inhibit 29 (no result: PTEN del growth, Cav3 T inh, HCT116 bCat-KO)
O=C1COc2ccc(C(=O)CSc3nnc(Cc4cccs4)n3-c3ccc(Cl)cc3)cc2N1	Cav3 T inh -3.9, H69AR inhibit 27
Cc1ccccc1-c1cc(-c2ccccc2O)n[nH]1	H69AR inhibit 33
COc1ccccc1NC(=O)N1CCc2[nH]c3ccc(F)cc3c2C1	Cav3 T inh -4.2
O=C1CC(c2ccco2)CC(O)=C1C=NCCN1CCN(C(=O)Nc2ccc(Cl)cc2)CC1 (stereo not drawn)	none (no result: Lung fibro prol, Cav3 T inh, H69AR inhibit, HUVEC prolif 384)
Cc1ccc(C(=O)Nc2ccccc2C(=O)N2CCOCC2)cc1[N+](=O)[O-]	none (no result: Lung fibro prol, Cav3 T inh, H69AR inhibit, HUVEC prolif 384)
Cc1nc2c(c(=O)n1CC1CCCO1)c1nc3ccccc3nc1n2Cc1ccc2c(c1)OCO2 (stereo not drawn)	H69AR inhibit 40 (no result: PTEN del growth, Cav3 T inh, HCT116 bCat-KO)
Cc1ccc(S(=O)(=O)NC(C)(C)CSc2ccccn2)cc1	none (no result: Lung fibro prol, Cav3 T inh, H69AR inhibit, HUVEC prolif 384)
COc1ccc([N+](=O)[O-])cc1NC(=O)C1CCCO1 (stereo not drawn)	none (no result: Lung fibro prol, Cav3 T inh, H69AR inhibit, HUVEC prolif 384)
O=C(CCc1ccc(S(=O)(=O)NCc2ccccc2)cc1)NCc1ccc2c(c1)OCO2	none
CSc1nc2c(cnn2-c2ccc(C)c(C)c2)c(=O)[nH]1	H69AR inhibit 20.0 (no result: Cav3 T inh)
O=C(NC(c1ccc(Cl)cc1)c1c(O)ccc2ccccc12)c1ccccc1 (stereo not drawn)	PTEN del growth 0.6, HCT116 bCat-KO 1.1 (no result: Lung fibro prol, Cav3 T inh, H69AR inhibit, HUVEC prolif 384)
Cc1c(C(=O)Nc2ccc3oc(-c4cccnc4)nc3c2)oc2ccccc12	Lung fibro prol 15, H69AR inhibit 3.4
COCCn1nnnc1C(c1cc2cc(OC)ccc2[nH]c1=O)N1CCC(Cc2ccccc2)CC1 (stereo not drawn)	PTEN del growth 2.7, H69AR inhibit 3.8, HCT116 bCat-KO 3.0
CCCn1c(=O)c(C(=O)Nc2nnc(CC)s2)c(O)c2ccccc21	H69AR inhibit 23 (no result: PTEN del growth, Cav3 T inh, HCT116 bCat-KO)
CCOC(=O)c1cnn(-c2ccccc2)c1NC(=O)C(F)(F)C(F)(F)C(F)(F)F	none (no result: Lung fibro prol, H69AR inhibit, HUVEC prolif 384)
CCOC(=O)c1cc2oc(C(c3nnnn3C3CCCCC3)N3CCOCC3)cc2[nH]1 (stereo not drawn)	Cav3 T inh -3.5, H69AR inhibit 9.8
CC1CCC(C(C)C)C(OC(=O)COC(=O)c2ccc(N)cc2)C1 (stereo not drawn)	none (no result: Lung fibro prol, Cav3 T inh, H69AR inhibit, HUVEC prolif 384)
Cc1ccc(-c2nn3c(-c4ccco4)nnc3c3ccccc23)cc1S(=O)(=O)NCC1CCCO1 (stereo not drawn)	H69AR inhibit 16
CCN(CC)c1ccc(/C=N/NC(=O)c2cccc(S(=O)(=O)Nc3ccccc3OC)c2)c(O)c1	HCT116 bCat-KO 5.3 (no result: Lung fibro prol, Cav3 T inh, H69AR inhibit, HUVEC prolif 384)
CC(OC(=O)CCCCCN=C1NS(=O)(=O)c2ccccc21)C(=O)Nc1cc(Cl)cc(Cl)c1 (stereo not drawn)	none (no result: Lung fibro prol, Cav3 T inh, H69AR inhibit, HUVEC prolif 384)
CC1=CC(C)(C)N2C(=O)C3(C(C#N)=C(N)Oc4cc(O)ccc43)c3cccc1c32 (stereo not drawn)	Cav3 T inh -6.22
COc1ccc(C2=NOC(C(=O)NCCCn3ccnc3)C2)cc1 (stereo not drawn)	none
CCOC(=O)c1cnc(SCC(=O)Nc2nc(C)c(C)s2)nc1N	none
N#Cc1ccc(CSc2nnc(COc3ccccc3)n2-c2ccccc2)cc1	none
CCOC(=O)C1=C(c2ccccc2)Nc2ncnn2C1c1cc(OC)ccc1OC (stereo not drawn)	H69AR inhibit 39
CC(Sc1nnc(C2CCCCC2)n1N)C(=O)NCc1ccc2c(c1)OCO2 (stereo not drawn)	none
